# Bioassay records: PubChem BioAssay, NMMLSC
# Rows were chosen to be rich in hits. Some 2.3% of all compounds tested hit in one or more screens of this group.
# Arr AP2 block – inhibitors of human beta-arrestin and AP2 interaction. FITC-arrestin peptide / GST-AP2 beads, flow cytometry; AP2 beta2 appendage carries R879A mutation. inhibition, % at 10 µM. hit rate 0.31% among 340,000;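 active = inhibition above a set limit, near 3 SD of compounds lacking own fluorescence, cut at about 54% in these data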;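 note: plate controls were DMSO wells for no effect and 5 µM unlabelled arrestin peptide for full effect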
#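 system = GST-tagged AP2 beta2-adaptin appendage (R879A) on 4 µm glutathione beads | reagent = FITC-labelled arrestin peptide probe, 50 nM final | schedule = compound with beads 12 min RT, then probe 1 h RT | signal = HyperCyt-sampled flow cytometry, FL1 channel, ex 488/em 535 nm | read-out = percent response from loss of bead-bound FITC fluorescence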
# MEKK3 PB1 HTS – raises or lowers MEK5 binding to the human MEKK3 PB1 domain; Q99759; bead-based flow cytometry, Alexa488-MEK5 binding to MEKK3; actives lie on both sides; 0 = blocked by unlabeled MEK5, 100 = vehicle; AID 1529; binding response (% of control), % at 10 µM; hit rate 1.4% among 290,000;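 active = binding response more than 3 SD above or below the average of its plate-row segment, actives on both sides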;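 note: Alexa488 bead fluorescence after subtracting the streptavidin-only scavenger bead signal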
# Target sequence (Q99759 whole entry, looked up, the tested form may be a part): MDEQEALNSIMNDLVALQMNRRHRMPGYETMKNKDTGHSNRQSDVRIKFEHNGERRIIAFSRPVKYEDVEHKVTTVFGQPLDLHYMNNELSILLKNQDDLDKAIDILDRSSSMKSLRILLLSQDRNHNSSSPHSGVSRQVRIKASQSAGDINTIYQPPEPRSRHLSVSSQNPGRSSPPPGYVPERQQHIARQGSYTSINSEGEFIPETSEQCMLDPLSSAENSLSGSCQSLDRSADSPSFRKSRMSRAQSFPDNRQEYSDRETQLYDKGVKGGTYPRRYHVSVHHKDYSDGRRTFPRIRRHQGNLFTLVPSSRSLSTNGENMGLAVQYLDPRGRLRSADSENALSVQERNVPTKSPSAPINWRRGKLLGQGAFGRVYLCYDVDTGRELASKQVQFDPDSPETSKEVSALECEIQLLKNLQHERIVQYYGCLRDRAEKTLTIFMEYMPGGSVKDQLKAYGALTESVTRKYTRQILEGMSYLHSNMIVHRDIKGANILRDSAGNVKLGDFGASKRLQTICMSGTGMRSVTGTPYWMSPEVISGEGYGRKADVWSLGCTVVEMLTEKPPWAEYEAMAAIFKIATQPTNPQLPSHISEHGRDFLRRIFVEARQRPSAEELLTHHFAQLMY
# MEKK2 WT-MEK5 – raises or lowers MEK5 binding to wildtype human MEKK2 PB1 domain; hit rate 1.1% among 290,000; AID 1531; Q9Y2U5; bead flow cytometry, Alexa488-MEK5 binding to MEKK2 WT; actives lie on both sides; binding response (% of control), % at 10 µM; in the data active = binding response below about 67% or above about 130%
# MEKK2mut PB1 HTS – signal of MEK5 binding to mutant human MEKK2 PB1 domain; hit rate 0.35% among 290,000; bead flow cytometry, Alexa488-MEK5 binding to MEKK2 mutant; percent response, % at 10 µM; in the data active = percent response above about 24%, passing the limit was not always enough
# Arr-AP2 CP1 – blocks beta-arrestin peptide binding to human AP2; shares compounds with Arr AP2 block; GST-AP2 beads, FITC arrestin peptide binding, flow cytometry; GST-fused beta2-adaptin appendage, R879A mutant; inhibition, % at 10 µM; hit rate 2% among 1,300;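 active = inhibition above a set limit, roughly 3 SD of non-fluorescent compound noise, cut at about 38% in these data; inactive = inhibition at or below that limit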;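 note: loss of bead fluorescence from 50 nM FITC arrestin peptide bound to appendage; 0% = negative control wells and 100% = excess unlabelled arrestin peptide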
# GST GSH counter – counter-screen for beta-arrestin AP2 inhibitors: GST-GSH bead binding; shares compounds with Arr AP2 block; GST-fluorescein binding to GSH beads, fluorescence; inhibition, % at 10 µM; hit rate 2% among 1,300; AID 588338;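 active = inhibition above 50%, about 3 SD of the inhibition seen with non-fluorescent compounds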;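 note: fluorescein maleimide labelled GST captured on 4 micron glutathione beads; higher means more loss of bead fluorescence from quenching or blocked binding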
# * marks the source's active call; other numbers are inactive results; · = no result given.
SMILES,Arr AP2 block,MEKK3 PB1 HTS,MEKK2 WT-MEK5,MEKK2mut PB1 HTS,Arr-AP2 CP1,GST GSH counter
Cc1cccc(CN2C(=O)/C(=C\c3ccc(C(=O)NCCN4CCOCC4)cc3)Sc3ccccc32)c1,19.4,107.0,130.0,9.0,·,·
CCn1c(SCC(=O)NNC(=O)c2ccco2)nnc1-c1ccco1,36.9,94.0,85.0,-13.0,·,·
C[C@H](CO)N1C[C@H](C)[C@@H](CN(C)S(=O)(=O)c2ccccc2)Oc2ccc(NC(=O)Nc3ccccc3)cc2C1=O,54.4*,·,·,·,10.4,-8.4
CCOc1ccccc1NC(=O)Nc1ccc2c(c1)OCO2,-10.9,100.0,94.0,-5.0,·,·
O=C(Nc1ccccc1)Oc1ccccc1N1CCOCC1,66.1*,92.0,95.0,-10.0,19.5,-1.6
Cc1ccc(OCCC(=O)Nc2ccc3c(c2)OCCCO3)cc1,-0.3,·,·,·,2.7,-1.9
CC(CC(=O)N(CCC1=CCCCC1)c1c(N)n(Cc2ccccc2)c(=O)[nH]c1=O)c1ccccc1 (configuration not stated),67.6*,·,·,·,0.5,-2.6
CCOc1ccc(NC(=O)CCS(=O)(=O)c2ccc(C)cc2)cc1,-4.7,95.0,93.0,-3.0,·,·
COc1ccc2cc(C(=O)Nc3ccc(F)cc3)sc(=O)c2c1OC,98.9*,107.0,102.0,1.0,-0.8,-3.1
c1ccc(CCNc2ccc3c(c2)Cc2ccccc2-3)nc1,-1.8,·,·,·,·,·
CC(OC(=O)C1CSC2(C)CCC(=O)N12)C(=O)Nc1ccc(F)cc1 (configuration not stated),-2.9,·,·,·,-11.8,-8.9
CCOC(=O)Cn1cc(/C=C/[N+](=O)[O-])c2ccccc21,2.3,101.0,97.0,2.0,·,·
CN(C)c1ccc(NC(=O)COC(=O)Cn2nnc3ccccc32)cc1,61.1*,101.0,107.0,8.0,-4.9,-9.3
C=CCn1c(CNC(=O)c2ccccc2F)nnc1SCC(=O)NC(C)c1ccccc1 (configuration not stated),2.6,102.0,100.0,0.0,·,·
CC(=O)Nc1cccc(-c2csc(N)n2)c1,54.9*,105.0,106.0,5.0,2.2,-0.8
CC(C)NC(=S)NNc1ncnc2sc3c(c12)CC(C)(C)OC3,-8.5,·,·,·,·,·
CCCCCOP(=O)(c1ccccc1)c1ccccc1,-7.5,104.0,108.0,13.0,·,·
C=CCNc1nc(C(=O)OCC(=O)Nc2c(Cl)cccc2C(F)(F)F)cs1,-5.5,·,·,·,·,·
CCCn1c(SCC(=O)N2CCCCC2)nnc1C(C)C,56.0*,101.0,86.0,-8.0,-5.0,-0.6
COc1ccc(-c2nc(CS(=O)(=O)CC(=O)NCc3ccccc3OC)c(C)o2)cc1,17.2,97.0,98.0,0.0,·,·
COc1ccccc1CN(C)C(=O)c1cccc(S(=O)(=O)N2CCCc3ccccc32)c1,-9.7,·,·,·,·,·
C#CCOCCOCCOCCNc1nc(N2CCN(C(=O)[C@H](CCC(=O)O)n3cc(C(N)CC(C)C)nn3)CC2)nc(N2CCN(C(=O)[C@H](Cc3ccc(O)cc3)n3cc(C(N)[C@H](C)CC)nn3)CC2)n1 (some centres not stated),·,96.0,97.0,-5.0,·,·
COc1ccc(C(=O)NCc2ccc3c(c2)cc(C)n3C)cc1,19.1,90.0,91.0,8.0,·,·
Cc1ccc(NC(=O)COC(=O)C2CSC3(C)CCC(=O)N23)cc1S(=O)(=O)N1CCOCC1 (configuration not stated),63.5*,92.0,83.0,-12.0,-6.2,-2.5
Cc1ccc(NC(=O)COC(=O)C2CSC3(C)CCC(=O)N23)c(C)c1 (configuration not stated),68.8*,·,·,·,-8.2,-3.0
SMILES,Arr AP2 block,MEKK3 PB1 HTS,MEKK2 WT-MEK5,MEKK2mut PB1 HTS,Arr-AP2 CP1,GST GSH counter
CC1CCN(S(=O)(=O)N2CCC(C(=O)O)CC2)CC1,56.5*,100.0,116.0,20.0,19.6,-3.9
O=C(COc1ccc([N+](=O)[O-])cc1Cl)N1CCc2ccccc21,5.4,·,·,·,·,·
CC(=O)c1cccc(CN2CCC(C(=O)Nc3ccc(Oc4cccnc4)cc3)CC2)c1,-10.4,105.0,121.0,10.0,·,·
COC(=O)c1cccc(C(=O)Nc2ccc(C)cc2)n1,-3.1,102.0,101.0,0.0,·,·
CCCCOc1ccc(C(=O)OCC(=O)c2c(N)n(C)c(=O)n(C)c2=O)cc1,-8.5,·,·,·,-1.4,4.7
CCn1c(=O)n(CC)c2cc(N3CCCC3)c(NC(=O)c3cccc(C)c3)cc21,63.7*,95.0,97.0,-3.0,8.9,7.3
O=C(COc1ccccc1Br)NC(=O)NC1CCCC1,55.8*,·,·,·,-7.3,-8.1
CCOc1ccc(C(C(=O)NC(C)(C)C)N(CCOC)C(=O)CCC(=O)Nc2ccccn2)cc1 (configuration not stated),-1.3,105.0,101.0,2.0,·,·
CC(OC(=O)C1CSC2(C)CCC(=O)N12)C(=O)Nc1cccc(C#N)c1 (configuration not stated),1.2,·,·,·,1.0,-4.9
CCOC(=O)C1CCN(CC(=O)Nc2cc(S(=O)(=O)N3CCCCC3)ccc2Cl)CC1,17.3,·,·,·,·,·
CC(=O)NCC1CCCN(c2nc3nonc3nc2N(C)Cc2ccccc2)C1 (configuration not stated),59.3*,86.0,78.0,-13.0,-17.2,-6.0
O=C(NCCCN1CCCC1=O)c1cccc(S(=O)(=O)Nc2ccc(Br)cc2)c1,12.2,·,·,·,·,·
CN(C)S(=O)(=O)c1ccc(NC(=O)CN2C(=O)NC(Cc3ccccc3)C2=O)cc1 (configuration not stated),26.9,·,·,·,·,·
COc1ccc(S(=O)(=O)NC(C(=O)OCC(=O)Nc2ccc(N3CCOCC3)cc2)C(C)C)cc1 (configuration not stated),1.8,·,·,·,·,·
CN(C)CCCN(C(=O)c1ccc(S(=O)(=O)N(C)C)cc1)c1nc2ccc(F)cc2s1,1.6,102.0,112.0,13.0,·,·
Cn1c(=O)n(C)c2cc(N3CCCC3)c(NC(=O)c3cccc(F)c3)cc21,-7.0,106.0,109.0,10.0,24.8,-2.0
O=C(C1=C(O)C(=O)N(CCCn2ccnc2)C1c1cccc(Br)c1)c1ccco1 (configuration not stated),55.2*,100.0,97.0,-1.0,5.8,30.2
Cn1c(N)c(C(=O)COC(=O)c2ccc(Br)o2)c(=O)n(C)c1=O,12.9,105.0,106.0,6.0,1.2,-0.2
CCOc1ccccc1OCCC(=O)Nc1ccc2c(c1)OCO2,1.6,·,·,·,-3.3,-0.9
CC(C)Cn1c(CN2CCN(C)C(CCO)C2)nc2ccccc21 (configuration not stated),0.0,105.0,109.0,9.0,·,·
C/C(=N\NC(=O)CN1CCN(S(=O)(=O)c2ccc(C)cc2)CC1)c1ccncc1,-6.5,82.0,86.0,-24.0,·,·
CCC(=O)NS(=O)(=O)c1ccc(-c2c(-c3ccccc3)noc2C)cc1,·,102.0,106.0,2.0,·,·
Cc1cc(S(=O)(=O)NC(C)C)ccc1OCC(=O)Nc1ccc2c(c1)OCCO2,63.1*,102.0,93.0,-8.0,22.5,-6.7
Cc1ccc(CNC(=O)c2c(-c3ccccc3Cl)noc2C)cc1,31.6,103.0,102.0,2.0,·,·
CCOC(=O)Cn1cnc2c(nnn2-c2ccc(F)cc2)c1=O,-7.0,100.0,103.0,-1.0,·,·
